Active and inactive are the calls of the source. The calls are words filed in the database; no cut-off is given here.

The Papp A→B is the apparent permeability from the apical to the basolateral side of a cell layer. By IC50 is commonly meant the concentration needed to halve the response being measured.

Series [1] can be described thus: Efflux ratio of apparent permeability across […] side in human Caco-2 cells at 2 uM by LC-MS/MS analysis. Conditions: caco-2, 2 µM. Format: ADME, cell-based. Put shortly:
(§1)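 Caco-2 monolayers grown on permeable filters, used day 21. Drug solution 2 μM in prewarmed HBSS applied apical or basolateral, pH 7.4 both sides, 37 °C, stirring 500 rpm; 5 μM enalaprilat as integrity control. Receiver sampled at 30 min, donor sampled for mass balance; LC–MS/MS with warfarin internal standard.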
In general terms: Passage across Caco-2 layers is used to estimate intestinal permeability.

Series [2] in a line: Apparent permeability across apical to basolateral side in human Caco-2 cells at 2 uM by LC-MS/MS analysis. It counts as ADME, cell-based. Put shortly:
as §1

In series [3] the target is T1, Cytochrome P450 3A4 (Homo sapiens, UniProt P08684). Put plainly: Inhibition of CYP3A4 in human liver microsomes using testosterone as substrate incubated for 30 mins in presence of NADPH by LC-MS/MS analysis. Format: ADME, Microsome. Put shortly:
(§2)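 Human liver microsomes 0.2 mg/mL in 100 mM phosphate pH 7.4; compound final 1, 10 and 100 μM (1% DMSO). Substrates: midazolam 5 μM (10 min) or testosterone 50 μM (30 min). Started with NADPH, stopped with ice-cold acetonitrile containing internal standard; LC–MS/MS.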
In general terms: Liver microsomes are vesicles of endoplasmic reticulum, rich in cytochrome P450 enzymes.

Series [4] addresses T1, Cytochrome P450 3A4. Put plainly: Inhibition of CYP3A4 in human liver microsomes using midazolam as substrate incubated for 10 mins in presence of NADPH by LC-MS/MS analysis. It counts as ADME, Microsome. A digest of the protocol: as §2
For series [5], the system named is Mycobacterium tuberculosis. In words: Antimycobacterial activity against Mycobacterium tuberculosis H37Rv expressing GFP infected in mouse RAW264.7 cells assessed as inhibition of intracellular mycobacterial growth by measuring reduction in percentage of infected cells incubated for 5 days by SYTO 60 dye based automated high-content fluorescent microscopic analysis. It counts as functional, organism-based. The following applies: time 5.0 day. Put shortly: (§3)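 RAW 264.7 macrophages infected with GFP-expressing H37Rv for 3 h at 37 °C with shaking, washed by centrifugation, then seeded at 20,000 cells/well onto compounds dispensed acoustically from DMSO stocks, DMSO backfill. Incubated 5 days at 37 °C, 5% CO2, stained with SYTO 60, four confocal images per well; percentage of infected cells and bacterial area per infected cell scored. IC50 from dose–response; four replicates.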

For series [6], the system named is Mycobacterium tuberculosis. In words: Inhibition of biofilm formation in Mycobacterium tuberculosis Erdman assessed as inhibition of biofilm pellicle formation at 2.5 to 50 uM pretreated for 3 weeks under low oxygen and further treated for 3 weeks under aerated condition in presence of 0.05% tyloxapol by optical density based analysis. Format: functional, organism-based. Conditions: dose 2.5-50 µM, time 6.0 weeks. Put shortly: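 Pellicle assay with 0.05% tyloxapol added to each well to prevent biofilm; otherwise Sauton's medium inoculated with Mtb plus compound, sealed airtight 3 weeks at 37 °C, 5% CO2, then opened for 3 weeks aerobic.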

A short description of series [7]: Cytotoxicity against human Calu-3 cells assessed as reduction in cellular ATP level incubated for 72 hrs by celltiter-glo assay. Format: toxicity, cell-based. Conditions: read-out: LD50. A digest of the protocol: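 Calu-3 cells (DMEM, 10% FBS) plated 10,000/well for 18 h, then medium switched to 2% FBS; eight twofold doses 250 down to […], compounds as imidazole salts in DMSO with IMD/DMSO controls.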
A general note: Cellular ATP, detected with luciferase, serves as a proxy for viable cell number.

Series [8] can be described thus: Therapeutic index, ratio of LD50 for human IMR-90 cells to IC50 for antimycobacterial activity against Mycobacterium tuberculosis Erdman. It counts as toxicity. The following applies: read-out: TI. A digest of the protocol: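 LD50 from 48 h MTT assay in HEK 293, BEAS-2B or IMR-90 cells divided by MABA IC50 against Mtb.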
The test system of series [9] is CYP3A4. In words: Selectivity index, ratio of IC50 for CYP3A4 in human liver microsomes using testosterone as substrate to IC50 for antimycobacterial activity against Mycobacterium tuberculosis Erdman. The following applies: probe testosterone, read-out: Ratio IC50. Format: toxicity.
In series [10] the test system is CYP3A4. In words: Selectivity index, ratio of IC50 for CYP3A4 in human liver microsomes using midazolam as substrate to IC50 for antimycobacterial activity against Mycobacterium tuberculosis Erdman. Format: toxicity. Conditions: probe midazolam, read-out: Ratio IC50.
For series [11], the system named is RAW264.7. Put plainly: Cytotoxicity against mouse RAW264.7 cells assessed as reduction in cell viability at 0.01 to 10 uM incubated for 5 days by SYTO 60 dye based automated high-content fluorescent microscopic analysis. Format: toxicity. The following applies: raw264.7, 120 h, dose 0.01-10 µM, time 5 day. Put shortly: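 RAW 264.7 cells in RPMI-1640 with 10% heat-inactivated FBS, 20,000 cells/well added to compounds acoustically dispensed from DMSO stocks, DMSO backfill; 5 days at 37 °C, 5% CO2. SYTO 60 staining, four confocal images per well, total cell number counted; dose–response plotted.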

Series [12] concerns Mycobacterium tuberculosis. In words: Antimycobacterial activity against Mycobacterium tuberculosis H37Rv expressing GFP infected in mouse RAW264.7 cells assessed as inhibition of intracellular mycobacterial growth by measuring reduction in bacterial area per infected cells incubated for 5 days by SYTO 60 dye based automated high-content fluorescent microscopic analysis. It counts as functional, organism-based. The following applies: time 5.0 day. A digest of the protocol: as §3

Series [13] is described as follows: Solubility of compound in tween-free sauton's medium. Format: physicochemical.

T1 sequence (P08684 whole entry): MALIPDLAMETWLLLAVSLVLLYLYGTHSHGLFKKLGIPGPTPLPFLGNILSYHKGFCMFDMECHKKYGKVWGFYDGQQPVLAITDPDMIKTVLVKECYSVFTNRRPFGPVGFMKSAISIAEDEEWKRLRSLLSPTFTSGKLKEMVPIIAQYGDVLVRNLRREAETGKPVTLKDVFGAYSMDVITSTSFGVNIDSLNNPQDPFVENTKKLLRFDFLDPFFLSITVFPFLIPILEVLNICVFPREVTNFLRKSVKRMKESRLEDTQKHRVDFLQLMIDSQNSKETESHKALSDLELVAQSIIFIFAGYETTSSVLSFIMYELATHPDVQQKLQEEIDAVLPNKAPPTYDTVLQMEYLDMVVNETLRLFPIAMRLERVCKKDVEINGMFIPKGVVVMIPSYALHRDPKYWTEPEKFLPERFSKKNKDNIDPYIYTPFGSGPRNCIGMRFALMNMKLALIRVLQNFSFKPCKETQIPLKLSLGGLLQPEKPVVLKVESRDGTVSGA

`CC(C)(C)c1ccc(-c2nnc(SCc3cc(=O)n4c(c3C3CC3)SCC4C(=O)O)o2)cc1` (racemic): the Ratio in [1] amounted to 1.5. Further, the apical-to-basolateral permeability (Papp A→B) at 2 µM in series [2] turned out to be 0.88 ×10⁻⁶ cm/s. For the same molecule, the IC50 in [3] and in series [4] was over 100 µM each time.
As to `O=C(O)C1CSc2c(C3CC3)c(-c3cc(-c4ccc5ccccc5c4)no3)cc(=O)n21.c1c[nH]cn1` (racemic), the outcome in series [5] and in series [12] was Active. In series [6], the inhibition entry was “inactive”. Also, in [7], the CC50 at 72 h was over 250 µM. Also, the selectivity ratio in series [8] is 168; in [9] it was at least 16; in [10], at least 16. Besides, in series [11], the Activity result is recorded as “Non-Toxic”.
With `O=C(O)C1CSc2c(C3CC3)c(Cc3cccc4ccccc34)cc(=O)n21.c1c[nH]cn1` (racemic), the selectivity ratio in [9] and in series [10] was at least 16 each time. Besides, the Activity entry in series [11] is on record as “Non-Toxic”.
Regarding `O=C(O)C1CSc2c(C3CC3)c(CSc3nnc(-c4cccc(C(F)(F)F)c4)o3)cc(=O)n21` (racemic), the solubility entry in series [13] is recorded as “Insoluble”.
For the molecule `CC(C)(C)c1ccc(-n2cc(-c3cc(=O)n4c(c3C3CC3)SCC4C(=O)O)nn2)cc1` (racemic), the IC50 in series [3] and in [4] was over 100 µM each time.
Regarding `O=C(O)C1CSc2c(C3CC3)c(-c3cc(-c4ccccc4)no3)cc(=O)n21` (racemic), the solubility result in series [13] is recorded as “Insoluble”.
